Assay results pooled from the literature.
Protocols differ between the studies behind these lines.
FGFR3 G697C: Fibroblast growth factor receptor 3 (FGFR3, Homo sapiens, UniProt P22607, G697C)
FGFR3: Fibroblast growth factor receptor 3 (FGFR3, Homo sapiens, UniProt P22607)

CC/C(=N\NC(=O)NCc1cccc(O)c1)c1ccc(O)c(C)c1O has an inhibition of 4.2% (Fibroblast growth factor receptor 3 (FGFR3, Homo sapiens, UniProt P22607, K650M); enzyme activity; inhibitor; 0.1 µM).
For CN(CCCC(F)(F)F)c1nccc(-c2cnn3ncccc23)n1, the remaining binding was 86% (FGFR3 G697C; binding; 1 µM).
The inhibition of CCN(CC)CCNC(=O)c1c(C)[nH]c(/C=C2\C(=O)Nc3ccc(F)cc32)c1C is reported as 61% (FGFR3; enzyme activity; inhibitor; 0.3 µM).
CS(=O)(=O)Nc1cccc(-c2csc(NC(=O)CSc3nc4nccnc4c(=O)n3CCc3ccccc3)n2)c1 has an inhibition of -15% (FGFR3; enzyme activity; inhibitor; 10 µM).
For CC(C)(C)c1nc(-c2cccc(NS(=O)(=O)c3c(F)cccc3F)c2F)c(-c2ccnc(N)n2)s1, the remaining activity was 118% (FGFR3; enzyme activity; inhibitor; radiometric; 1 µM).
For Cc1ccc(Nc2nccc(N(C)c3ccc4c(C)n(C)nc4c3)n2)cc1S(N)(=O)=O, the inhibition was 99% (FGFR3; enzyme activity; inhibitor; 10 µM).
The remaining binding of C[C@@H]1CN(c2cc(-c3n[nH]c4ccc(OC5(C)CC5)cc34)ncn2)C[C@H](C)O1 is reported as 86% (FGFR3 G697C; cell-free assay; competition with immobilised ligand; 0.1 µM).
For O=C(Nc1cnn(-c2csc(C(=O)NC3COC3)c2)c1)Nc1ccccc1Cl, the remaining activity was 97.8% (FGFR3; enzyme activity; inhibitor; 5 µM).
Cc1cnc(NC2CCOCC2)nc1-n1cnc(C(=O)NC(CN)c2cc(F)cc(Cl)c2)c1 (stereo not shown) has a remaining activity of 100% (FGFR3; enzyme activity; inhibitor; radiometric; 1 µM).
Cc1sc(C(=O)NC2COC2)cc1-n1cc(NC(=O)Nc2c(F)cccc2Cl)cn1 gave a remaining activity of 137% (FGFR3; enzyme activity; inhibitor; 10 µM).
C[C@H]1CCN(c2nccc(-c3cnn4ncccc34)n2)C1 gave a remaining binding of 83% (FGFR3 G697C; binding; 1 µM).
COc1cc2ncnc(Nc3ccc(Oc4ccccc4)c(C)c3C)c2cc1OC has an inhibition of -2% (FGFR3; enzyme activity; inhibitor; 1 µM).
For COc1cc(-c2cn(C3CCc4c(F)cccc4N(CC(F)(F)F)C3=O)nn2)ccc1-n1cnc(C)c1 (stereo not shown), the remaining binding was 100% (FGFR3; cell-free assay; competition with immobilised ligand; 1 µM).
With Cc1ccc(C(=O)NCc2ccsc2)cc1C#Cc1cn(C(C)C)c2ncnc(N)c12 the activity vs control was 33% (FGFR3; enzyme activity; inhibitor; 1 µM).
Nc1ncnc2occ(-c3ccc(NC(=O)Nc4cc(C(F)(F)F)ccc4F)cc3)c12 has a remaining signal of 1.1% (FGFR3 G697C; cell-free assay; 20 µM).
The remaining binding of CN(c1nccc(-c2cnn3ncccc23)n1)C1CC1 is reported as 100% (FGFR3 G697C; binding; 1 µM).
With CCc1ccccc1C(=O)Nc1n[nH]c2c(C)c(F)c(C3C(C#N)=C(C)N(C)C(C)=C3C#N)cc12 the remaining binding was 93% (FGFR3; cell-free assay; competition with immobilised ligand; 1 µM).
Cc1ccc(NC(=O)c2ccc(C)c(C(F)(F)F)c2)cc1C#Cc1nn(C2CCC(O)CC2)c2ncnc(N)c12 (stereo not shown) gave a remaining signal of 3% (FGFR3; cell-free assay; 10 µM).
The inhibition of COc1cc2ncnc(Nc3ccc(Oc4ccccc4)cc3C)c2cc1OC is reported as 5% (FGFR3; enzyme activity; inhibitor; 1 µM).
For CN(C)c1ncc(F)c(-c2cnn3ncccc23)n1, the remaining binding was 100% (FGFR3 G697C; binding; 1 µM).
Cc1nc(Cc2cccc(C(F)(F)F)c2)sc1-c1ccc(C(N)=O)nc1 has a remaining binding of 100% (FGFR3; cell-free assay; competition with immobilised ligand; 1 µM).
CSc1nc(C)c(-c2ccnc(Nc3ccc(N4CCOCC4)cc3)c2)[nH]1 gave an inhibition of 70.4% (FGFR3; cell-free assay; inhibitor; 10 µM).
With COc1cc(Cl)c(C(=O)N[C@@H](CN[C@H]2CC[C@@H](N)CC2)Cc2ccc(C#N)cc2)cc1-c1ccc(CN[C@H](C)c2ccc(C)cc2)o1 the remaining activity was 85% (FGFR3; enzyme activity; inhibitor; 1 µM).
CCC(=O)N[C@H]1CC[C@@H](C(=O)N(C)c2ccc(-c3nc4ccccc4o3)cc2)C1 has a remaining binding of 98% (FGFR3; cell-free assay; competition with immobilised ligand; 1 µM).
CC(C)(O)[C@H]1CC[C@H](Nc2ccc3ncc(-c4cccc(C(F)(F)F)c4)n3n2)CC1 has a remaining activity of 102% (FGFR3; enzyme activity; inhibitor; 1 µM).
CCOCCn1cc(C(=O)Nc2ccc(-n3nc(-c4cccnc4)cc3C(F)(F)F)cn2)ccc1=O has a remaining binding of 84% (FGFR3; cell-free assay; competition with immobilised ligand; 1 µM).
COc1ccc(COc2ccc(Cc3cnc(N)nc3N)cc2OC)cc1 has a remaining signal of 105% (FGFR3; cell-free assay; 0.5 µM).
With C[C@H](c1cccc(C#N)c1)n1cc(Cl)cc(C(N)=O)c1=N the remaining binding was 88% (FGFR3; cell-free assay; competition with immobilised ligand; 1 µM).
With N[C@H]1CCN(c2nccc(-c3cnn4ncccc34)n2)C1 the remaining binding was 84% (FGFR3; binding; 1 µM).
O=C1NC(=O)c2cc(Nc3ccc(F)cc3)c(Nc3ccc(F)cc3)cc21 gave a remaining signal of 99.7% (FGFR3; cell-free assay; 0.5 µM).
The remaining binding of O=C(O)[C@@H]1[C@@H](Cn2nnc3ccccc3c2=O)CC[C@H]1C(=O)c1ccc(OCCC2CCOCC2)cc1 is reported as 92% (FGFR3 G697C; cell-free assay; competition with immobilised ligand; 1 µM).
Cc1ccc(C(=O)Nc2ccc(CN3CCN(C)CC3)c(C(F)(F)F)c2)cc1C#Cc1cnc2cccnn12 has a remaining signal of 62% (FGFR3; cell-free assay; 23.5 nM).
With CNCc1ccc(-c2cc(-c3nc(-c4ccc(S(=O)(=O)C(C)C)cc4)cnc3N)on2)cc1 the inhibition was 0% (FGFR3; enzyme activity; inhibitor; 0.4 µM).
Nc1nc(Nc2ccc(S(N)(=O)=O)cc2)nn1C(=O)c1c(F)cccc1F has a remaining signal of 46.4% (FGFR3; cell-free assay; 0.5 µM).
